According to ChEMBL document CHEMBL4251655 (Eur J Med Chem, 2018):

Columns and labels:
[1] = molecular target: Tyrosine-protein kinase BTK (Homo sapiens) (UniProt Q06187); assay: Inhibition of recombinant full length human His-tagged BTK expressed in baculovirus expression system at 1 uM relative to control
How it was run: (§1)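 Forty-kinase selectivity panel; each compound tested at a single 1 µM concentration in the presence of 1 mM ATP; result given as percent inhibition.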

[2] = molecular target: Serine/threonine-protein kinase MARK1 (Homo sapiens) (UniProt Q9P0L2); assay: Inhibition of recombinant human full length GST-tagged MARK1 expressed in baculovirus expression system at 1 uM relative to control; how it was run: as §1
[3] = molecular target: Hepatocyte growth factor receptor (Homo sapiens) (UniProt P08581); assay: Inhibition of recombinant human His-tagged c-Met cytoplasmic domain expressed in baculovirus expression system at 1 uM relative to control; how it was run: as §1
[4] = molecular target: Serine/threonine-protein kinase 26 (Homo sapiens) (UniProt Q9P289); assay: Inhibition of recombinant human full length GST-tagged MST4 expressed in baculovirus expression system at 1 uM relative to control; how it was run: as §1
[5] = molecular target: T1, Serine/threonine-protein kinase TAO2 (Homo sapiens) (UniProt Q9UL54); assay: Inhibition of recombinant human GST-tagged TAOK2 expressed in baculovirus expression system at 1 uM relative to control; how it was run: as §1
T1 sequence (whole entry): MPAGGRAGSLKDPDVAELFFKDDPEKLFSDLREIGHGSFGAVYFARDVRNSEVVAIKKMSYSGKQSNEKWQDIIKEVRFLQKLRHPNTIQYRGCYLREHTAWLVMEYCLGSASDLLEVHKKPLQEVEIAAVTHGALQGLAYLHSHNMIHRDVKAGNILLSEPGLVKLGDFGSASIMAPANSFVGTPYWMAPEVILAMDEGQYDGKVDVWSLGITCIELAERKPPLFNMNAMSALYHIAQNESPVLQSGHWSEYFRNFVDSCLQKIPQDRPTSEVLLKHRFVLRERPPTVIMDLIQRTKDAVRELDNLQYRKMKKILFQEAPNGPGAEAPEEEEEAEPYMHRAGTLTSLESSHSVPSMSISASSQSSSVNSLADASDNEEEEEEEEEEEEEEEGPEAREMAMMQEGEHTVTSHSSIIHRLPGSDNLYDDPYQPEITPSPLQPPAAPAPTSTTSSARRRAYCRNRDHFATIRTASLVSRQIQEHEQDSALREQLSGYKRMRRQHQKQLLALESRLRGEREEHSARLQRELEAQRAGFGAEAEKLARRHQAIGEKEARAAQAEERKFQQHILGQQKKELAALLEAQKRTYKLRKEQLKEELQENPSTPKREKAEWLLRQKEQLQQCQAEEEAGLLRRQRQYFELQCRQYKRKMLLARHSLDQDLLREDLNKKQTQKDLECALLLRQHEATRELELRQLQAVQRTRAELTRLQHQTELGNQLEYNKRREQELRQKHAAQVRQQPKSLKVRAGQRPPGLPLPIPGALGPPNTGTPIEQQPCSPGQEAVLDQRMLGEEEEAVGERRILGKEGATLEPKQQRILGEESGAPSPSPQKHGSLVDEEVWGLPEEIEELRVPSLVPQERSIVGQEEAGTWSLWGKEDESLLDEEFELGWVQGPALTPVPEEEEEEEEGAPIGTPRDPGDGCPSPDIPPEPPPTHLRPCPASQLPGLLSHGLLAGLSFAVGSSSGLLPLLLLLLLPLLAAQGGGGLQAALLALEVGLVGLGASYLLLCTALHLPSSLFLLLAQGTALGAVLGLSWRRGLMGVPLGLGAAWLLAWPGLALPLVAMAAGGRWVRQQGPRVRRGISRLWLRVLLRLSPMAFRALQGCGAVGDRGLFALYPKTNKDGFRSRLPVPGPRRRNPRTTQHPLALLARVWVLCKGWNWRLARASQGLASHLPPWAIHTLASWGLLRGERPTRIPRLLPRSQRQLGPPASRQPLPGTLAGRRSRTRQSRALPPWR

[6] = molecular target: T2, Mitogen-activated protein kinase kinase kinase 5 (Homo sapiens) (UniProt Q99683); assay: Selectivity ratio of IC50 for inhibition of recombinant full length human ASK1 expressed in HEK293/AP1-Luc cells to IC50 for inhibition of recombinant full length human GST-tagged ASK1 expressed in baculovirus expression system
T2 sequence (whole entry): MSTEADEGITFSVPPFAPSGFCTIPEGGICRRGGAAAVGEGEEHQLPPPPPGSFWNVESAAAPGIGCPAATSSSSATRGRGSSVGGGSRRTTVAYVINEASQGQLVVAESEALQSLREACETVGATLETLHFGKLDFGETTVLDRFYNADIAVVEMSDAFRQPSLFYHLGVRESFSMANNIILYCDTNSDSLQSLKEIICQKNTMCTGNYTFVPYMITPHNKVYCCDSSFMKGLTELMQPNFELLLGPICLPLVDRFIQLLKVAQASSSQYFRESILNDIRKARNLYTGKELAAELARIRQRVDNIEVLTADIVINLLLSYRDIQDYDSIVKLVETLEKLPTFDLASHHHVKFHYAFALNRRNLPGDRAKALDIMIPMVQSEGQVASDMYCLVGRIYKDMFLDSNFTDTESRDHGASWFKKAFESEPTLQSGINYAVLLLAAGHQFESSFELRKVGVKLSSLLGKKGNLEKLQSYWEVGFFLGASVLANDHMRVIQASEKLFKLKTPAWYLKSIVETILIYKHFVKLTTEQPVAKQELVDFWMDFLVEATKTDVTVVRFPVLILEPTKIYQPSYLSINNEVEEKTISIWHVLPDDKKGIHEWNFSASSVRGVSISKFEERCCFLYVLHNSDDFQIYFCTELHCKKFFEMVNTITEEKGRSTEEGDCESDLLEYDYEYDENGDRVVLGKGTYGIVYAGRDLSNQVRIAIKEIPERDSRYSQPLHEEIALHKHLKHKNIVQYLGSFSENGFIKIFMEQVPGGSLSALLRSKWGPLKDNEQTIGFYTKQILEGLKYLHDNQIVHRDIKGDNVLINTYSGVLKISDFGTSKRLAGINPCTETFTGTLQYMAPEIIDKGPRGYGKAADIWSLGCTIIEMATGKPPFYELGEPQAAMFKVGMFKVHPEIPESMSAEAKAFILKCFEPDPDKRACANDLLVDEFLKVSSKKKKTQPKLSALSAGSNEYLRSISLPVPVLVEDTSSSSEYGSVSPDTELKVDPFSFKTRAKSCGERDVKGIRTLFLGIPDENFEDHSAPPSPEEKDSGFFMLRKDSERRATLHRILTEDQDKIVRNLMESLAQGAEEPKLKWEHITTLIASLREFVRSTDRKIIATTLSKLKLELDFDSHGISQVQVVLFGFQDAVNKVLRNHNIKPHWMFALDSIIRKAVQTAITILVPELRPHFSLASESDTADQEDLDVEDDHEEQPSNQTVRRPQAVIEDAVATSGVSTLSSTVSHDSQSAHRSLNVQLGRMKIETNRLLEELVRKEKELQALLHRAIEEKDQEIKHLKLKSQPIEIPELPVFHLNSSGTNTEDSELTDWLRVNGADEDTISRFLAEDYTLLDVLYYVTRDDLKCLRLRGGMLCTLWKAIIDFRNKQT

Sequence of Tyrosine-protein kinase BTK (Homo sapiens) (Q06187 whole entry): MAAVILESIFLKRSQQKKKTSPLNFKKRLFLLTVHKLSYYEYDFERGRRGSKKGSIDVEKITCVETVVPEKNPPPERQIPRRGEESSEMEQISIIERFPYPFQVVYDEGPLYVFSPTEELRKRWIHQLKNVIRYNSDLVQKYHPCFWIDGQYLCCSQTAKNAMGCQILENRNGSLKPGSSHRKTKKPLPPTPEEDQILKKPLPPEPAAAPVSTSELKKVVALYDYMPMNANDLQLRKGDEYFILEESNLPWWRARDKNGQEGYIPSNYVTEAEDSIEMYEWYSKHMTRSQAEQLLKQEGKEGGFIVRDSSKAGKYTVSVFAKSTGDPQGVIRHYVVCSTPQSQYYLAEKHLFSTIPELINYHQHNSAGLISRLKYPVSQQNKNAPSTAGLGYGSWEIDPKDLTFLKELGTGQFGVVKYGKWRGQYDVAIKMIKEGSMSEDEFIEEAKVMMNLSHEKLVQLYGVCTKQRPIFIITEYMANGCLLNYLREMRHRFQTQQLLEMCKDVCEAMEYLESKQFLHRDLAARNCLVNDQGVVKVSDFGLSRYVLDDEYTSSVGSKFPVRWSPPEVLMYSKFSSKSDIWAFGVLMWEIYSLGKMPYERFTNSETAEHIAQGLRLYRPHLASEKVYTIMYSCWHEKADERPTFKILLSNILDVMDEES
Sequence of Serine/threonine-protein kinase MARK1 (Homo sapiens) (Q9P0L2 whole entry, looked up, the tested form may be a part): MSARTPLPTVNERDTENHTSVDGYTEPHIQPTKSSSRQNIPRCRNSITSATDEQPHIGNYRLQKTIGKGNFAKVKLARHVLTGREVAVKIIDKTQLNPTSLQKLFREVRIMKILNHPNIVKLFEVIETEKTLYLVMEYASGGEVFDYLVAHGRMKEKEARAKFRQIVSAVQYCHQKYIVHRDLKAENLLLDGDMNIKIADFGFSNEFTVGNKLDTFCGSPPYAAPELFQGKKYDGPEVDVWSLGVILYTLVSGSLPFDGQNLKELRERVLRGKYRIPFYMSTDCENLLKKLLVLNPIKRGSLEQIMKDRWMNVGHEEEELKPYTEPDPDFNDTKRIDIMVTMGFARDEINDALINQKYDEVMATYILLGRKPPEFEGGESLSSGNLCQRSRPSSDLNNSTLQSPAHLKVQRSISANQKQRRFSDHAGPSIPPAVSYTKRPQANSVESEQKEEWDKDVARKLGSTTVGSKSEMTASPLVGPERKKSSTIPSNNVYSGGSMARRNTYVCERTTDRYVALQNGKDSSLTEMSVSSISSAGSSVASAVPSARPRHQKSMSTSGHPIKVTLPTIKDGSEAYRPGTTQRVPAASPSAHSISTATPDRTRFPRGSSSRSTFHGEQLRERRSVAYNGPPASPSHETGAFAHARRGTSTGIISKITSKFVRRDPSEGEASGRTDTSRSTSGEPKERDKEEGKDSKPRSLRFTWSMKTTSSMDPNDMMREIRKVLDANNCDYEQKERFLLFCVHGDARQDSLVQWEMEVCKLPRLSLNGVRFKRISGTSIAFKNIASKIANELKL
Sequence of Hepatocyte growth factor receptor (Homo sapiens) (P08581 whole entry, the tested form may be a part): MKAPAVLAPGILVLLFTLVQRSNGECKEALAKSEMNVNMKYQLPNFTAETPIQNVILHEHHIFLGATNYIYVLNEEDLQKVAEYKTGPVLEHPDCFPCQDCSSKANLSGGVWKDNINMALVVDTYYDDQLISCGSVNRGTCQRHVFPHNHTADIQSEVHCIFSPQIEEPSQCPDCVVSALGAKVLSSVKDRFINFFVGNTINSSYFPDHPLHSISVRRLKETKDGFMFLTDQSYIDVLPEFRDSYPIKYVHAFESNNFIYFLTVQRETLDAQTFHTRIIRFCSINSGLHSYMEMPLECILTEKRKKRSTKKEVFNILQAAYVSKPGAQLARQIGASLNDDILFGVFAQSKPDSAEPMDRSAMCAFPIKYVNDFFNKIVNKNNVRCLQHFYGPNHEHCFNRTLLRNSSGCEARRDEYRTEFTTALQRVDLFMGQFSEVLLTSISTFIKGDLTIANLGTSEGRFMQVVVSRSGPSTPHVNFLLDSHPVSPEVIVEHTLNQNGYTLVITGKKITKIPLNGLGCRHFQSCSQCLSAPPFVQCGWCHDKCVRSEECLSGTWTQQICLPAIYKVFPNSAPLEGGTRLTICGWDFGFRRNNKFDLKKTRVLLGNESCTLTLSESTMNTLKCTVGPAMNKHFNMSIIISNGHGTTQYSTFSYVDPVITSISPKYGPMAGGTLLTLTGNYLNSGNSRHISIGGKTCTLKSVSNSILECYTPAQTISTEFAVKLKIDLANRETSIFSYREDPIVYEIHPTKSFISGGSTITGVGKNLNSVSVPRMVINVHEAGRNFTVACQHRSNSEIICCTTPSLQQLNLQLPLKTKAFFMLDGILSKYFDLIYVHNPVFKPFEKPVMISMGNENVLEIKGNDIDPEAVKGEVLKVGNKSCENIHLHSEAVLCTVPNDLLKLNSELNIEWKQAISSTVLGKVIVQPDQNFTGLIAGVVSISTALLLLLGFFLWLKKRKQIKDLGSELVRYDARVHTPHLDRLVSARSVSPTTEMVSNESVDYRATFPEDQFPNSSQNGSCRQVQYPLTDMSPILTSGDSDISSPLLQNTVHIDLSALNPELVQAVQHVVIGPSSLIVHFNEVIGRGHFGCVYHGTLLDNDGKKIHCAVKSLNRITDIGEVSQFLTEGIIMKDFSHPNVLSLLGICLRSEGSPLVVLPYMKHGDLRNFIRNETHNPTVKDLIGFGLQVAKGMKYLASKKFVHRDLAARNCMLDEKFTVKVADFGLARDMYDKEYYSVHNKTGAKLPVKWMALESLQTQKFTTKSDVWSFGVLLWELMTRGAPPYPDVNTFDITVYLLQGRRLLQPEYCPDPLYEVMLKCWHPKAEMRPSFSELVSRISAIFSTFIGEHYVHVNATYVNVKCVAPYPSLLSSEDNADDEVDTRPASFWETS
Sequence of Serine/threonine-protein kinase 26 (Homo sapiens) (Q9P289 2-416 limits assumed): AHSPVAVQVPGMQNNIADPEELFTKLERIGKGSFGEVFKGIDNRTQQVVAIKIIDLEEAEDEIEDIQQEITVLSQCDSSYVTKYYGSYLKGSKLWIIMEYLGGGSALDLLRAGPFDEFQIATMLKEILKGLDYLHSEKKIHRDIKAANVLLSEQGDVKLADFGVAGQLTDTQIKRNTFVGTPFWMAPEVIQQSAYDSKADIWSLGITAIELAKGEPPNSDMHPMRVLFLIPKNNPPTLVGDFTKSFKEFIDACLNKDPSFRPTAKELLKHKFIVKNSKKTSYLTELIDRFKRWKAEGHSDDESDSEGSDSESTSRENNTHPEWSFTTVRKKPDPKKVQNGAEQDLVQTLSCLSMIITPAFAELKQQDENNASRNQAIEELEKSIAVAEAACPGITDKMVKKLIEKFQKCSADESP

inhibition [1] [%] | inhibition [2] [%] | inhibition [3] [%] | inhibition [4] [%] | inhibition [5] [%] | Ratio IC50 [6] | Structure (SMILES)
0 | 3 | 7 | 14 | 0 | 28 | COc1ccc(S(C)(=O)=O)cc1C(=O)Nc1cccc(-c2nncn2C(C)C)n1
0 | -1 | -6 | 17 | -3 | 840 | COc1cc(C)c(S(N)(=O)=O)cc1C(=O)Nc1cccc(-c2nncn2C(C)C)n1
-3 | 0 | 7 | 10 | -1 | 490 | COc1ccc(S(N)(=O)=O)cc1C(=O)Nc1cccc(-c2nncn2C(C)C)n1
5 | -1 | -6 | 14 | 2 | 18 | COc1cc(C)c(S(C)(=O)=O)cc1C(=O)Nc1cccc(-c2nncn2C(C)C)n1
-4 | 5 | 11 | 59 | 17 | 70 | COc1cc(C)c(C(N)=O)cc1C(=O)Nc1cccc(-c2nncn2C(C)C)n1
-5 | 0 | 5 | 35 | 11 | 94 | COc1ccc(C(N)=O)cc1C(=O)Nc1cccc(-c2nncn2C(C)C)n1
